In brackets after ≈: the same amount, converted by molar mass.
Tests used:
[1] = biological target: Uracil-DNA glycosylase (Vaccinia virus (strain Western Reserve) (VACV) (Vaccinia virus (strainWR)), UniProt P04303); assay: Inhibition of Vaccinia virus WR strain processivity factor D4 interaction with A20 protein assessed as inhibition of E9 DNA polymerase-mediated DIG-dUTP incorporation into DNA strand by rapid plate assay; set-up: species or system Orthopoxvirus vaccinia
Summary of the method: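 Annealed biotinylated primer/100-bp template was coated on streptavidin plates. Compounds were 2-fold serial dilutions in DMSO. After 37 °C for 30 min, DIG-ELISA was read at 405 nm and normalised to DMSO and EDTA controls. Triplicates were used across at least three experiments.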

[2] = biological target: Uracil-DNA glycosylase (Vaccinia virus (strain Western Reserve) (VACV) (Vaccinia virus (strainWR))) (UniProt P04303); assay: Binding affinity at Vaccinia virus WR strain D4 assessed as change in unfolding transition temperature at 50 uM by thermofluor method
Summary of the method: (§1)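 Native D4 at 4 μM, His-tag removed and dialysed into buffer, was tested with or without 50 μM compound (final, 1% DMSO). Buffer was 25 mM Tris pH 7.2, 0.15 M NaCl, 5 mM ZnCl2, with Sypro Orange. Fluorescence was read from 25 to 80 °C at 1 °C/min. Tm is the unfolding midpoint, and ΔTm is Tm minus the DMSO mock. At least three independent experiments were run.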

BSC-1 = assay: (§2) Cytotoxicity against african green monkey BSC1 cells infected with Vaccinia virus assessed as lactate dehydrogenase release after 20 hrs by microplate reader; format: cell-based; conditions: chlorocebus aethiops, bsc-1, 20 h
Summary of the method: (§3)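 BSC-1 cells, seeded at 1 × 10^4 cells/well for 24 h, then received inhibitors at 2-fold serial dilutions in fresh medium with 1% DMSO for 20 h. LDH release into the medium was read at 492 nm after 30 min with reaction mixture in the dark. 2% Triton X-100 gave maximal release and 1% DMSO served as baseline. Triplicates were used, with three independent repeats, giving CC50.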

[3] = biological target: Uracil-DNA glycosylase (Vaccinia virus (strain Western Reserve) (VACV) (Vaccinia virus (strainWR))) (UniProt P04303); assay: Binding affinity at Vaccinia virus WR strain D4 assessed as melting temperature at 50 uM by thermofluor method; summary of the method: as §1
[4] = Selectivity index, CC50 for African green monkey BSC-1 cells to EC50 for Vaccinia virus; format: toxicity, cell-based; conditions: read-out: Ratio CC50/EC50
Vaccinia virus = assay: Antiviral activity against Vaccinia virus infected in BSC-1 cells by plaque reduction assay; format: functional, organism-based; conditions: Orthopoxvirus vaccinia
[5] = Solubility of the compound in phosphate buffer by chemiluminescence of total nitrogen contents; format: physicochemical
[6] = as §2; format: cell-based, BSC-1; conditions: chlorocebus aethiops, BSC-1 cells infected with Vaccinia virus; summary of the method: as §3

Structure (SMILES) | IC50 [1] [µM] | ΔTm [2] [°C] | CC50 (BSC-1) [µM] | Tm [3] [°C] | selectivity ratio [4] | EC50 (Vaccinia virus) [µM] | solubility ([5]; buffer) [µg/mL] | solubility ([5]; phosphate buffer, read-out: solubility) [µg/mL] | CC50 at 20 h [6] [µM]
CCOc1ccccc1C(=O)Nc1ccc2nc3c(c(Nc4ccc(OC)c(OC)c4)c2c1)CCCC3 | 106 | -2.1 | 73.7 | 36.3 | 11 | > 200 |  |  | 
Fc1ccc(Nc2c(-c3ccccn3)nc3ccc(Cl)cn23)cc1 | > 200 | -3.7 | > 200 | 34.7 | 53 | 3.8 |  |  | 
COc1ccc(Nc2nc(Nc3ccc(OC)cc3OC)nc(N3CCOCC3)n2)c(OC)c1 | > 200 | -3.4 | 170 | 35 |  |  |  |  | 
Cc1ccnc(NC(c2ccccc2F)c2ccc3cccnc3c2O)c1 (stereo unspecified) | 157 | -2 | > 200 | 36.4 | 69 | 2.9 |  |  | 
COc1ccc(Nc2cc(C(=O)NCCCN3CCN(c4ccccc4F)CC3)c3ccccc3n2)c(OC)c1 | > 200 | -3.6 | > 200 | 34.8 | 8 | 25.8 |  |  | 
COc1ccc(C)cc1N(CC(=O)N1CCC(C)CC1)S(=O)(=O)c1ccc(C)cc1 | 175 | -4.8 | > 200 | 33.6 |  |  |  |  | 
Cc1ccccc1Nc1c(-c2ccc(Br)cc2O)nc2sccn12 | > 200 | -1.9 | 142 | 36.5 | 9 | > 200 |  |  | 
Oc1ccc(NCc2ccccc2OCc2ccccc2)cc1 | 5.1 | 14.9 | 175 | 53.3 | 25 | 7.1 | 1.1 (≈ 3.6 µM) |  | 
COc1cc(NC(=O)c2cccc3c2C(=O)N(C2CCCCC2)C3)cc(OC)c1OC | > 200 | -4.9 | > 200 | 33.2 |  | > 200 |  |  | 
COc1ccc(/C=C/c2nc(-c3ccccc3O)n(-c3ccccc3)n2)cc1OC | > 200 | -3.7 | 107 | 34.7 | 0.5 | > 200 |  |  | 
COc1ccc(NCc2nc3ccccc3n2CCOc2ccc(C)cc2)cc1 | > 200 | -3.2 | 121 | 35.2 | 22 | 5.5 |  |  | 
Cc1ccc2oc(-c3ccc(Cl)cc3)c(O)c(=O)c2c1 | 195 | -2 | > 200 | 36.4 |  |  |  |  | 
CCOc1ccc2c(c1)C1CC=CC1[C@H](c1ccccc1Cl)N2 (stereo partly specified) | 221 | -5 | > 200 | 35.2 | 9 | 22.4 |  |  | 
CN(C)c1ccc(NC(=O)CSc2nc(-c3ccco3)cc(C(F)(F)F)n2)cc1 | 140 | -1.7 | 57.2 | 35.1 | 4 | > 200 |  |  | 
COc1cc(-c2nc3ccc(Cl)cn3c2Nc2ccc3c(c2)OCCO3)ccc1O | > 200 | -1.5 | > 200 | 36.9 | 18 | 10.8 |  |  | 
C=C(Cn1cc(C(=O)c2ccc(CC)cc2)c(=O)c2ccccc21)Nc1ccc(OC)c(OC)c1 | > 200 | -3.2 | 52.9 | 35.4 | 0.3 | > 200 |  |  | 
Oc1ccc(Cl)cc1Sc1cc(Cl)ccc1O [FENTICLOR] | 38.5 |  |  |  |  | 18.7 |  |  | 
O=C1c2ccccc2-c2onc3c2C1C(NC1CCCCC1)C=C3NCCO (stereo unspecified) | 34.1 |  |  |  |  |  |  | 1.4 (≈ 3.69 µM) | 127
OC1COc2ccc(-c3cc(-c4ccc(F)cc4)c4c(n3)-c3cc(Cl)ccc3OC4)cc2N1 (stereo unspecified) | > 200 | -3.5 | > 200 | 34.9 | 3 | 74.6 |  |  | 
COc1cc(-c2nc(-c3ccccc3)c(-c3ccc(Br)cc3)[nH]2)cc(OC)c1O | 91.2 | 4.6 | 57.2 | 43 | 3 | 16.7 | 1.4 (≈ 3.1 µM) |  | 
COC(=O)CC1Oc2ccc(C)cc2-n2cc(-c3ccc(F)cc3)nc21 (stereo unspecified) | > 200 | -6.6 | 84.1 | 32.2 | 0.4 | > 200 |  |  | 
COc1ccc(OCCn2c(NC(=O)c3ccc(OC)cc3)nc3ccccc32)cc1 | 169 | -4.1 | 23.2 | 34.3 | 0.5 | 47.9 |  |  | 
COc1ccc(Nc2c(-c3cc(Br)ccc3O)nc3ncccn23)cc1OC | 200 | -0.1 | > 200 | 38.3 | 3 | 67.6 |  |  | 
Cn1c(=O)n(C)c2cc(NS(=O)(=O)c3ccc(C(C)(C)C)cc3)c(NCc3ccccc3)cc21 | 132 | 10 | > 200 | 48.4 | > 10 | 18.8 | 0.9 (≈ 1.88 µM) |  | 
Cc1cc2n(n1)C(c1cc(C(C)(C)C)c(O)cc1O)Nc1ccccc1-2 (stereo unspecified) | 138 | 4.9 | 92.8 | 44.3 | 4 | 21.5 | 19.1 (≈ 54.7 µM) |  | 
O=S(=O)(c1ccc(C2=CSC(Nc3ccc(F)cc3)N2CCCCCCO)cc1)N1CCCC1 (stereo unspecified) | > 200 | -3.3 | > 200 | 35.1 | 63 | 3.2 |  |  | 
CCOC(=O)c1cnc2c(ccc3ccccc32)c1Nc1ccc(N(C)C)cc1 | 139 | -1.5 | > 200 | 36.3 |  |  |  |  | 
COc1ccc(N2CCN(Cc3nc4c(c(=O)[nH]c(=O)n4C)n3Cc3ccc(Cl)cc3)CC2)cc1 | > 200 | -2.5 | 92.8 | 35.9 | 0.4 | > 200 |  |  | 
